This is an account of results in PubChem BioAssay AID624038 (The Scripps Research Institute Molecular Screening Center, 2012).

Hit rate of the full screen: of about 360,000 compounds, about 1,100 (0.31%) were called active. The sample as a whole holds a higher share of actives than the screen did. A number with no mark means an inactive call.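 Rule for the calls: active = activation above the run cutoff, the mean activation of all test compounds plus 3 SD (cut at about 18% in these data); inactive = the rest.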

Muscarinic acetylcholine receptor M5 (Homo sapiens), sequence (P08912 whole entry, looked up): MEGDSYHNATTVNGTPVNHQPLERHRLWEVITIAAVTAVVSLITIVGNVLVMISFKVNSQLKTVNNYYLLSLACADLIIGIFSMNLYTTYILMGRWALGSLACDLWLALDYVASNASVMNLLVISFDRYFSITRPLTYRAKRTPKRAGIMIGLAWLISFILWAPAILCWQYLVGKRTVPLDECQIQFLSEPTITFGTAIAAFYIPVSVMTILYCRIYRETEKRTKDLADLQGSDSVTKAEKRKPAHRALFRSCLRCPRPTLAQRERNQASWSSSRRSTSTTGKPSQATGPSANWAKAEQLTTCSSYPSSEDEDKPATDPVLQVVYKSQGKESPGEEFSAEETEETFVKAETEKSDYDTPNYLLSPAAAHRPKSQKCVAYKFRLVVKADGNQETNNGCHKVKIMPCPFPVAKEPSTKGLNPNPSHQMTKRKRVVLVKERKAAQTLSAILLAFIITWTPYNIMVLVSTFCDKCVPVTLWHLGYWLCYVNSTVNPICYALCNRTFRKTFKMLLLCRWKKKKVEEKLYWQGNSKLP

This assay concerns the target Muscarinic acetylcholine receptor M5 (Homo sapiens) (UniProt P08912). The assay is described as follows: human M5 muscarinic receptor positive allosteric modulators, primary screen, CHO-K1 cells, Fluo-8 calcium fluorescence (AID 624038). As to conditions: CHO-K1 hM5, Fluo-8 calcium, ACh EC20 PAM; at 3 µM; hits give high values; 0% = ACh EC20, 100% = ACh EC100. In outline:
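System: CHO-K1 hM5 cells. Reagent: acetylcholine, EC20 level. Compound dosing: single dose, 3 µM nominal final test concentration. Timing: Post-acetylcholine fluorescence recording 140 s. Detection: Fluo-8 calcium fluorescence. Read-out: % activation, ACh-normalized. Benchmarks: ACh EC20 and EC100 wells. Repeats: singlicate, one well per test compound.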
In the case of `CC=C(C)C(=O)OC1CCN2CC=C(COC(=O)C(O)(C(C)OC)C(C)(C)O)C12` (stereo not given), the activation is 19.2% (active).

With `CCOP(=S)(OCC)SCOC(=O)NCC(=O)OC`, the activation is 0.05%.

Consider `COC(=O)CN(CCCl)P1(=O)OCCCN1CCCl` (stereo not given), for which the activation was -10.4%.

For the compound `O=[N+]([O-])c1cnc2ccc3ccccc3c2c1`, the activation is 3.69%.

Consider `COc1ccc(-n2c(-c3ccccc3)nc3ccccc3c2=O)cc1`, for which the activation is 14.8%.
